Source: PubChem BioAssay (several laboratories)
Sampled rows, rich in hits. Any-hit rate of the full collection: about 4.1%.
AHR act: human AHR activation | P35869 | AHR-responsive luciferase reporter cells, luminescence | activation, % at 5 µM | 2.5% of 320,000 active | AID 2796; in the data active = activation above about 47%;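 note: 0% = vehicle wells and 100% = reference agonist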
Target sequence (P35869 whole entry, looked up): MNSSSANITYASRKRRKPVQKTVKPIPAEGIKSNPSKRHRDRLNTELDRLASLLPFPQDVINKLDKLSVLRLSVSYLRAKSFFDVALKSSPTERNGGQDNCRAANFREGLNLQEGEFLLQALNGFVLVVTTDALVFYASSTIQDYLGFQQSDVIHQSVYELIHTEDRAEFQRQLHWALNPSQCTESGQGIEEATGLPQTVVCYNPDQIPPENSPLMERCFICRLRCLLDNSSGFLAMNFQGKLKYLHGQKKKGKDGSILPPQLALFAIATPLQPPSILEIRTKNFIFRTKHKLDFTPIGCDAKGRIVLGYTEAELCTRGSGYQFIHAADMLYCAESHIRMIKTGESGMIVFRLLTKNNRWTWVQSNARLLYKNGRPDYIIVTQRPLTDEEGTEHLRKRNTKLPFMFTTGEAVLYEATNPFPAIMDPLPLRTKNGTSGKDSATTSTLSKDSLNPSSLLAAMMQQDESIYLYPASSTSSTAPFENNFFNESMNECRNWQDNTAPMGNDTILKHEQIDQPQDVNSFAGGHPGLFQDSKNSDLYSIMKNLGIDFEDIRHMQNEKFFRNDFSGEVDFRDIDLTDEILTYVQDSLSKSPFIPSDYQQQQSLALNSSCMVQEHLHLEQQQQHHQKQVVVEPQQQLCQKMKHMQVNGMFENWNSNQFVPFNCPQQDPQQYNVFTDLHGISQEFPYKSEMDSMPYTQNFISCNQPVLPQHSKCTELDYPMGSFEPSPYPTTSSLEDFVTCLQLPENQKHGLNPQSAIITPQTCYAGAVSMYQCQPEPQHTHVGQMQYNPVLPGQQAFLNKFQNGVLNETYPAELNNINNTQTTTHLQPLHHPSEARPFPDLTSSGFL
TbMetRS inhib: blocks T. brucei methionyl-tRNA synthetase activity; purified T. brucei MetRS, ATP depletion, Kinase-Glo luminescence; inhibition, % at 11.9 µM; 0.4% of 360,000 active;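 active = inhibition above a per-plate cutoff of the control wells' mean inhibition plus 3 SD, cut at about 5.5% in these data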;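 note: 0% = DMSO wells median and 100% = median of wells with control inhibitor compound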
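assay system = parasite MetRS enzyme | timing = 15 min preincubation, 2 h reaction, all 25 °C | evaluation = percent inhibition relative to median high and low control wells | medium = HEPES buffer containing pyrophosphatase, BSA, spermine, DTT | compound = single dose, 11.9 µM final nominal, 0.9% final DMSO | detection = Kinase-Glo luminescence, ATP depletion format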
H9c2 TAG inh: triacylglycerol accumulation inhibition. AID 651582. inhibition, % at 12.5 µM. H9c2 cells, Nile Red lipid (TAG) fluorescence; cells loaded with 200 µM oleic acid. 0.66% of 230,000 active;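 active = pattern-corrected inhibition of lipid staining of at least 50% with the nuclear-stain viability signal not falling by more than 50%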;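 note: 0% = DMSO wells and 100% = triacsin C control wells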
Efflux pump inh: antifungal efflux pump inhibition, Nile Red retention; S. cerevisiae Candida pump triplex; inhibition, % at 10 µM; 0.44% of 330,000 active;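 active = plate passing quality check with inhibition over a set limit, or well fluorescence over plate mean plus 4 SD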;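 note: Nile Red retained in pooled yeast measured as flow cytometry median fluorescence; 0% = buffer negative control and 100% = Enniatin B positive control; higher means more Nile Red kept so more efflux inhibition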
SMARCA2 act: SMARCA2 function activation, primary screen; activation, % at 9.1 µM; 1% of 370,000 active; MG213 cells, MMTV-luciferase reporter, dexamethasone, overnight; in the data active = activation above about 7.8%;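 note: 0% = vehicle wells and 100% = reference activator wells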
Yeast cmpd fluor: counter-screen for efflux pump inhibitors: compound fluorescence; S. cerevisiae AD/pABC3, flow cytometry; 4% of 1,700 active; fluorescence ratio to DMSO, % at 10 µM; shares compounds with Efflux pump inh; AID 588517;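 active = fluorescence ratio to DMSO above its plate's cutoff, the plate mean ratio plus 5 SD, cut at about 210% in these data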;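 note: unstained yeast with no Nile Red so the signal is compound autofluorescence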
CaMdr1 efflux inh: Candida Mdr1 efflux pump inhibition. shares compounds with Efflux pump inh. S. cerevisiae AD/CaMDR1, Nile Red efflux, flow cytometry. inhibition, % at 10 µM. 1% of 1,700 active. AID 588518; in the data active = inhibition above about 26%;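 note: 0% = DMSO vehicle and 100% = reference inhibitor; higher means more Nile Red retained so more efflux inhibition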
Cdr2 pump inh: Candida Cdr2 efflux pump inhibition. S. cerevisiae AD/CaCDR2, Nile Red retention, flow cytometry. Nile Red retention ratio vs DMSO, % at 10 µM. shares compounds with Efflux pump inh. 4% of 1,700 active. AID 588520; in the data active = Nile Red retention ratio vs DMSO above about 190%;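 note: higher ratio means more blocking of Cdr2 efflux of the dye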
CaCdr1 efflux inh: Candida Cdr1 efflux pump inhibition; shares compounds with Efflux pump inh; S. cerevisiae AD/CaCDR1, Nile Red efflux, flow cytometry; inhibition, % at 10 µM; 1% of 1,700 active; AID 588522;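 active = inhibition above the screen-wide mean plus twice its standard deviation, cut at about 32% in these data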
Active calls of the source: *; · = not tested or not shown.

SMILES	AHR act	TbMetRS inhib	H9c2 TAG inh	Efflux pump inh	SMARCA2 act	Yeast cmpd fluor	CaMdr1 efflux inh	Cdr2 pump inh	CaCdr1 efflux inh
CCOc1ccc(NC(=O)COC(=O)c2cc([N+](=O)[O-])ccc2N2CCOCC2)cc1	6	0	26	0	-2	·	·	·	·
NC1=NC[C@@H](Cc2ccc(O)cc2)N1CCc1cccc(F)c1	0	0	2	0	1	109	0	98	0
O=C(NC(=S)Nc1ccc2nc[nH]c2c1)c1ccccc1	3	0	-16	0	1	105	0	101	0
CCC1=NN2C(=N)/C(=C/c3c(C)nn(-c4ccccc4)c3Cl)C(=O)N=C2S1	15	1	·	23*	3	110	0	106	0
CCCOC(=O)c1cccc(NC(=O)COc2ccc([N+](=O)[O-])cc2)c1	3	0	·	2.1*	-4	102	0	104	0
COC(=O)[C@]12C[C@H](CC(=O)N3CCSCC3)C(=O)N(Cc3cccc4ccccc34)C1=C[C@H](C(C)C)O[C@@H]2C1CC1	·	·	·	·	-4	·	·	·	·
CCOC(=O)c1c(NC(=O)Cn2nc(C(=O)O)c3ccccc3c2=O)sc2c1CCC(C)C2 (stereo unspecified)	2	-1	16	0.5*	-4	107	0	95	0
Nc1[nH]c(C(=O)c2ccccc2)c(-c2ccc(Cl)c(F)c2)c1C(=O)c1c[nH]c2ccccc12	·	·	·	·	-2	·	·	·	·
CC(=O)Nc1sc2c(c1C(c1ccc(Cl)cc1)N1CCOCC1)CCCC2 (stereo unspecified)	3	0	-2	1.5*	-2	106	0	112	0
Cc1c(NC(=O)CSc2ncnc3ccccc23)c(=O)n(-c2ccccc2)n1C	8	0	5	1.0*	-4	95	0	91	0
O=C(Cc1cccs1)N1CCN=C1SCc1ccccc1Cl	5	0	-6	1.0*	-2	93	0	103	10
COc1cc(OC)cc(C(=O)NC(=S)Nc2cccnc2)c1	26	1	10	0	0	·	·	·	·
O=[N+]([O-])c1cccc(I)c1	·	·	·	·	-5	·	·	·	·
COc1ccc(NS(=O)(=O)c2cccc(C(=O)NNC(=O)CNC(=O)c3ccc(C)cc3)c2)cc1	1	0	-12	0	0	·	·	·	·
COc1cccc(C(=O)NC2CC(C)(C)Cc3c2cnn3-c2cccc(F)c2)c1OC (stereo unspecified)	6	-1	-10	0	-4	107	0	106	0
O=C(Cn1cncn1)NCc1cccc2ccccc12	10	0	·	0.9*	2	101	0	107	0
C[C@H](CO)N1C[C@H](C)[C@@H](CN(C)C(=O)Nc2ccc(-c3cccs3)cc2)OCc2cn(nn2)CCCC1=O	·	·	·	·	6	·	·	·	·
COCc1nnc(NC(=O)CCS(=O)(=O)c2ccccc2)s1	2	0	·	0	-2	·	·	·	·
CC(=O)C1=C(O)C(=O)N(c2nccs2)C1c1ccc(F)cc1 (stereo unspecified)	-3	0	·	0	1	·	·	·	·
CC1CCCN(CCCNS(=O)(=O)c2ccc3c(c2)CCN3C(=O)C2CC2)C1 (stereo unspecified)	0	0	·	1.4*	-1	115	0	110	0
CN1CCC(NC(=O)NC2CCCCC2)CC1	-1	0	-2	0	-3	·	·	·	·
CN1C(=O)c2cc(NS(=O)(=O)c3cccc(F)c3)ccc2OC[C@@H]2O[C@H](CC(=O)O)CC[C@H]21	·	·	·	·	0	·	·	·	·
Cc1cc(S(=O)(=O)N2CCOCC2)ccc1OCC(=O)Nc1ccc(Br)cc1F	1	0	·	0.9*	2	110	0	96	0
Cc1csc(NC(=O)c2ccc(COc3ccc(Cl)c(Cl)c3)o2)n1	·	·	·	·	3	·	·	·	·
Cc1ccc(CN2C(=O)C(CC(C)C)Nc3ncnc(N4CCN(c5ccccc5)CC4)c32)cc1 (stereo unspecified)	1	0	·	0	-1	109	0	117	0
SMILES	AHR act	TbMetRS inhib	H9c2 TAG inh	Efflux pump inh	SMARCA2 act	Yeast cmpd fluor	CaMdr1 efflux inh	Cdr2 pump inh	CaCdr1 efflux inh
COCCN(C(=O)CCC(=O)Nc1cc(C)on1)C(C(=O)NC(C)(C)C)c1ccc(OC)cc1 (stereo unspecified)	2	0	·	0	-1	99	0	108	0
COCCOC(=O)c1[nH]c2c(c1C)C(=O)CC(c1ccc(F)cc1)C2 (stereo unspecified)	46	0	8	0	0	·	·	·	·
C[C@@H]1/C=C/CC(=O)N[C@H](c2ccccc2)[C@H](C)/C=C/CC(=O)N[C@@H]1c1ccccc1	·	·	·	·	-5	·	·	·	·
Cn1c(=NC(=O)C2CCCCC2)sc2cc([N+](=O)[O-])ccc21	2	0	3	0	-1	·	·	·	·
CCn1c2ccccc2c2cc(NC(=O)C(C)OC(=O)c3ccc(NC(=O)CC#N)cc3)ccc21 (stereo unspecified)	20	0	18	0.4*	-1	106	0	104	0
O=C(CSc1nnc(CCc2nc3ccccc3[nH]2)n1-c1ccccc1)NCc1ccco1	1	1	-17	0	0	·	·	·	·
Clc1nc(Nc2ccccc2)nc(Nc2ccccc2)n1	11	0	·	11*	2	101	0	104	0
